Results from different studies.
Target: Mitogen-activated protein kinase kinase kinase kinase 3 (MAP4K3, Homo sapiens, UniProt Q8IVH8)
Sequence (Q8IVH8 1-894, as in one of the studies): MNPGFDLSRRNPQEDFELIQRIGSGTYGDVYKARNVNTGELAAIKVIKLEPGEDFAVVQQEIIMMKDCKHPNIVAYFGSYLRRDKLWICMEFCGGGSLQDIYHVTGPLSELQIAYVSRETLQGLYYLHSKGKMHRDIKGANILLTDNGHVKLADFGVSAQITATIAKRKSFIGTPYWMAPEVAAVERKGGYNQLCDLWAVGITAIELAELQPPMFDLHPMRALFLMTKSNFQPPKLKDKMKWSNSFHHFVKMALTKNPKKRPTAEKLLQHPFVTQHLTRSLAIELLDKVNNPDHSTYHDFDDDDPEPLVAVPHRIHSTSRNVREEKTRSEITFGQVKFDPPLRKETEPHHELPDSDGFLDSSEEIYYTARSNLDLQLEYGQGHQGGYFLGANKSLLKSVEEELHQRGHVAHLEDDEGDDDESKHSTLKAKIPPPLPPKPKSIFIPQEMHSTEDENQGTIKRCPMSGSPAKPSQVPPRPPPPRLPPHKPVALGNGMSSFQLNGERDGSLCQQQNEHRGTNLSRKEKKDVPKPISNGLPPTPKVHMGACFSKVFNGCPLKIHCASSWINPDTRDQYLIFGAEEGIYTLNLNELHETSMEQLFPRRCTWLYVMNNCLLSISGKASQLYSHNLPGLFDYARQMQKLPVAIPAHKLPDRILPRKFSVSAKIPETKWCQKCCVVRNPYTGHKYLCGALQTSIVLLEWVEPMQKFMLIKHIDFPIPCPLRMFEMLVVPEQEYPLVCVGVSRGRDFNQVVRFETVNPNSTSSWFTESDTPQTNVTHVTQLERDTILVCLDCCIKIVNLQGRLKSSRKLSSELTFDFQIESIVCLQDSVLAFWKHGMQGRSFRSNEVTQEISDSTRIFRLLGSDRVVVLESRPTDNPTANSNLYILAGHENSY

| Compound | test | setting | remaining binding |
| --- | --- | --- | --- |
| O=C(c1ccc(Nc2ncc(Cl)c(-c3ccc(Cl)s3)n2)cc1)N1CCC(N2CCCC2)CC1 | binding, competition with immobilised ligand | 1 µM | 50% |
| CN([C@@H]1CCc2c(CC(=O)O)c3cc(S(C)(=O)=O)ccc3n2C1)S(=O)(=O)c1ccc(F)cc1 | cell-free assay, competition with immobilised ligand | 1 µM | 100% |
| CN(C)c1nccc(-c2cnn3ncccc23)n1 | binding | 1 µM | 100% |
| CC1=C(C#N)[C@@H](c2ccc3[nH]nc(C)c3c2)C(C#N)=C(c2ccc(Cl)cc2)N1 | cell-free assay, competition with immobilised ligand | 1 µM | 100% |
| c1cnn2ncc(-c3ccnc(N4CCC45COC5)n3)c2c1 | binding | 1 µM | 88% |
| O=C(Nc1cccnn1)N1CC(C/C=C/c2cncc(Oc3ccc(C(F)(F)F)cn3)n2)C1 | cell-free assay, competition with immobilised ligand | 1 µM | 100% |
| O=C(NCCCN1CCOCC1)c1ccc(Nc2ncc(Cl)c(-c3ccc(Cl)s3)n2)cc1 | binding, competition with immobilised ligand | 1 µM | 38% |
| N[C@H]1CCN(c2nccc(-c3cnn4ncccc34)n2)C1 | binding | 1 µM | 100% |
| CC(C)(O)c1cncc(-c2nc3ccc(F)cc3n2C2CC2)c1 | cell-free assay, competition with immobilised ligand | 1 µM | 100% |
| COc1ncc2cc3ccccc3nc2c1C#N | cell-free assay, competition with immobilised ligand | 5 µM | 100% |
| COc1cnc(Nc2cccc(S(N)(=O)=O)c2)nc1N1CCN(c2ccccc2)CC1 | binding, competition with immobilised ligand | 1 µM | 98% |
| O=C(c1ccc(Nc2ncc(Cl)c(-c3cc4ccccc4s3)n2)cc1)N1CCC(N2CCCC2)CC1 | binding, competition with immobilised ligand | 1 µM | 40% |
| C[C@H]1CCN(c2nccc(-c3cnn4ncccc34)n2)C1 | binding | 1 µM | 100% |
| Nc1ncc2c(n1)-c1c([nH]c3ccc(C#CC4CC4)cc13)CCCC2 | binding, competition with immobilised ligand | 1 µM | 87% |
| c1cncc(-c2cccc(Nc3nccc(NC4CCCCC4)n3)c2)c1 | binding, competition with immobilised ligand | 10 µM | 83% |
| Cc1cnn2ncc(-c3ccnc(N(C)C)n3)c2c1 | binding | 1 µM | 100% |
| O=C(O)c1cc(-c2ccc(C3CCNCC3)cc2)c2ccc(-c3ccc(C(F)(F)F)cc3)cc2c1 | cell-free assay, competition with immobilised ligand | 1 µM | 100% |
| O=C(Nc1c[nH]nc1C(=O)NC1CCNCC1)c1cc(F)cc(F)c1 | binding, competition with immobilised ligand | 1 µM | 74% |
| CN(c1nccc(-c2cnn3ncccc23)n1)C1CC1 | binding | 1 µM | 100% |
| Cc1c(C(=O)O)cc(-c2ccc(C3CCNCC3)cc2)c2ccc(-c3ccc(C(F)(F)F)cc3)cc12 | binding, competition with immobilised ligand | 1 µM | 100% |
